Experimental data as given in ChEMBL document CHEMBL4049387, “Combination of l-Carnitine with Lipophilic Linkage-Donating Gemcitabine Derivatives as Intestinal Novel Organic Cation Transporter 2-Targeting Oral Prodrugs” (J Med Chem, 2017).

Legend:
[1] = Half life in pH 1.2 phosphate buffer at 5 uM by HPLC method; assay type: physicochemical
How it was run: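 Compound dissolved at 5 µM in phosphate buffer (pH 1.2, 6.8 or 7.4), held at 37 °C for 24 h. Aliquots taken at intervals and analysed by HPLC. t1/2 = 0.693/k from linear regression of pseudo-first-order kinetics.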

[2] = Half life in rat hepatic homogenates at 5 uM by HPLC method; assay type: ADME, tissue-based, Liver
How it was run: (§1)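 Compound at 5 µM final in rat plasma, 20% rat hepatic homogenate or 20% rat intestinal homogenate at 37 °C for 24 h. Homogenates made by homogenizing 0.3 g saline-washed tissue in 1 mL saline, spun 13,000 rpm 4 °C 5 min. Sampled at intervals, analysed by HPLC. t1/2 = 0.693/k.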

[3] = Half life in rat plasma at 5 uM by HPLC method; assay type: ADME, cell-free; how it was run: as §1
[4] = molecular target: T1, Organic cation/carnitine transporter 2 (Homo sapiens, UniProt O76082); assay: Ratio of drug transport assessed as OCTN2 transporter mediated drug uptake in human Caco2 cells at 100 uM in absence of L-carnitine to drug transport assessed as OCTN2 transporter mediated drug uptake in human Caco2 cells at 100 uM in presence of L-carnitine; assay type: ADME, cell-based; conditions: caco-2, 100 µM
T1 sequence (O76082 whole entry): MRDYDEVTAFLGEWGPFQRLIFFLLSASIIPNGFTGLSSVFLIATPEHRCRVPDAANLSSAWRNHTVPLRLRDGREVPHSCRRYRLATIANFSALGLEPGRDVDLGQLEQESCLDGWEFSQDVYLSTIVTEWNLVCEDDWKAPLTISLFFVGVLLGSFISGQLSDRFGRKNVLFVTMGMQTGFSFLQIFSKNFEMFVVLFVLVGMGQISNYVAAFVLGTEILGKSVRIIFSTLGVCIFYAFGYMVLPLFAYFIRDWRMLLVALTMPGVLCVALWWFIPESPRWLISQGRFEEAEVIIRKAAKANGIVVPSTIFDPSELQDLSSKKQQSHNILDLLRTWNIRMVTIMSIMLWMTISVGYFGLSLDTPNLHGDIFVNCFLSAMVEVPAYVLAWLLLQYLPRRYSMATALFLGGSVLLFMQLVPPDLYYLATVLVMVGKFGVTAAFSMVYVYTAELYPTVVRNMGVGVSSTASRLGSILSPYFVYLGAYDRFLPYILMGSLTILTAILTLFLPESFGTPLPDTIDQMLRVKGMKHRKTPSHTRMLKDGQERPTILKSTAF

BXPC-3 = assay: Cytotoxicity against human BxPC3 cells assessed as decrease in cell viability after 48 hrs by MTT assay; assay type: functional, cell-based
How it was run: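 BxPC-3 and Caco-2 cells exposed to compounds for 48 h. Viability read by MTT assay kit. IC50 calculated from dose-response.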

Caco-2 = assay: Ratio of IC50 for cytotoxicity against human Caco2 cells in presence of L-carnitine to IC50 for cytotoxicity against human Caco2 cells in absence of L-carnitine; assay type: functional
[5] = Terminal half-life in Wistar rat at 50 mg/kg, po administered as single dose by UPLC-MS/MS method; assay type: ADME, organism-based; conditions: in vivo, read-out: beta t1/2 (converted)
How it was run: (§2)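 Wistar rats, six per group, single oral dose equivalent to 50 mg/kg gemcitabine; separate group given gemcitabine iv at 7.5 mg/kg. Oral sampling at 5, 10, 15, 30 min and 1, 2, 4, 6, 8, 12, 24 h; iv at 15, 30 min and 2, 4, 8, 12, 24 h. Blood into THU-pretreated heparinized tubes, centrifuged 3000 × g 15 min, plasma at -80 °C. Prodrug and gemcitabine quantified by UPLC-MS/MS. F = AUCpo×Div/AUCiv/Dpo×100%.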

[6] = Tmax in Wistar rat at 50 mg/kg, po administered as single dose by UPLC-MS/MS method; assay type: ADME, organism-based; conditions: in vivo; how it was run: as §2
Heart [7] = assay: Drug uptake in mouse heart at 102 mg/kg, po administered as single dose at 0.5 hrs post dose; assay type: ADME, organism-based; conditions: in vivo
How it was run: (§3)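 Mice, three per time point, single oral dose of 102 mg/kg (equivalent to 50 mg/kg gemcitabine). Heart, liver, spleen, lung, kidney and brain collected at 0.16, 0.5 and 2 h, rinsed in saline. 0.3 g tissue homogenized 1 min in 1 mL saline, spun 13,000 rpm 4 °C 5 min. Gemcitabine measured in supernatant.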

Heart [8] = assay: Drug uptake in mouse heart at 102 mg/kg, po administered as single dose at 2 hrs post dose; assay type: ADME, organism-based; conditions: in vivo; how it was run: as §3
Lung = assay: Drug uptake in mouse lung at 102 mg/kg, po administered as single dose at 2 hrs post dose; assay type: ADME, organism-based; conditions: in vivo; how it was run: as §3
Mus musculus [9] = assay: Toxicity in Kunming mouse assessed as […] degeneration in cardiac muscle at 102 mg/kg, po administered once daily for 14 days by hematoxylin/eosin staining based optical microscopic analysis; assay type: organism-based; conditions: in vivo, 336 h
How it was run: (§4)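 Kunming mice, four per group, dosed orally once daily for 14 days with 102 mg/kg or saline control; body weight recorded every other day. Heart, liver, spleen, lung and kidney fixed in 10% buffered formalin, paraffin-embedded, sectioned, stained with hematoxylin and eosin, and examined by optical microscopy.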

Mus musculus [10] = assay: Toxicity in Kunming mouse assessed as […] degeneration in spleen at 102 mg/kg, po administered once daily for 14 days by hematoxylin/eosin staining based optical microscopic analysis; assay type: organism-based; conditions: in vivo, 336 h; how it was run: as §4
Mus musculus [11] = assay: Toxicity in Kunming mouse assessed as […] degeneration in lung at 102 mg/kg, po administered once daily for 14 days by hematoxylin/eosin staining based optical microscopic analysis; assay type: organism-based; conditions: in vivo, 336 h; how it was run: as §4
Mus musculus [12] = assay: Toxicity in Kunming mouse assessed as […] degeneration in kidney at 102 mg/kg, po administered once daily for 14 days by hematoxylin/eosin staining based optical microscopic analysis; assay type: organism-based; conditions: in vivo, 336 h; how it was run: as §4
Mus musculus [13] = assay: Toxicity in Kunming mouse assessed as inflammatory infiltrates in hepatocytes at 102 mg/kg, po administered once daily for 14 days by hematoxylin/eosin staining based optical microscopic analysis; assay type: organism-based; conditions: in vivo, 336 h; how it was run: as §4
Mus musculus [14] = assay: Toxicity in Kunming mouse assessed as inflammatory infiltrates in spleen at 102 mg/kg, po administered once daily for 14 days by hematoxylin/eosin staining based optical microscopic analysis; assay type: organism-based; conditions: in vivo, 336 h
How it was run: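 Kunming mice, four per group, dosed orally once daily for 14 days with test article or physiological saline control, body weight recorded every other day. After sacrifice, heart, liver, spleen, lung and kidney were fixed at once in 10% buffered formalin, paraffin-embedded, sectioned, H&E stained and examined by optical microscopy for hydropic degeneration, inflammatory infiltrates and fibrosis.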

Mus musculus [15] = assay: Toxicity in Kunming mouse assessed as fibrosis in cardiac muscle at 102 mg/kg, po administered once daily for 14 days by hematoxylin/eosin staining based optical microscopic analysis; assay type: organism-based; conditions: in vivo, 336 h; how it was run: as §4
Mus musculus [16] = assay: Toxicity in Kunming mouse assessed as fibrosis in spleen at 102 mg/kg, po administered once daily for 14 days by hematoxylin/eosin staining based optical microscopic analysis; assay type: organism-based; conditions: in vivo, 336 h; how it was run: as §4
Mus musculus [17] = assay: Toxicity in Kunming mouse assessed as fibrosis in lung at 102 mg/kg, po administered once daily for 14 days by hematoxylin/eosin staining based optical microscopic analysis; assay type: organism-based; conditions: in vivo, 336 h; how it was run: as §4
Mus musculus [18] = assay: Toxicity in Kunming mouse assessed as fibrosis in kidney at 102 mg/kg, po administered once daily for 14 days by hematoxylin/eosin staining based optical microscopic analysis; assay type: organism-based; conditions: in vivo, 336 h; how it was run: as §4
[19] = molecular target: T1, Organic cation/carnitine transporter 2; assay: Drug transport assessed as Vmax for OCTN2 transporter mediated drug uptake in human Caco2 cells after 10 mins by Eadie-Hofstee plot method; assay type: ADME, cell-based; conditions: caco-2, 10 min

half-life at 5 µM [1]: 4.4 h
half-life at 5 µM [2]: 17.4 h
half-life at 5 µM [3]: 6.2 h
Ratio [4]: 2.2 to 3.7
half-life [5]: 6.8 h
Tmax [6]: 1.3 h
Drug uptake (Heart [7]): Active
Drug uptake (Heart [8]): Not Active
Drug uptake (Lung): Not Active
Vmax [19]: 0.286 nmol/mg
SMILES: C[N+](C)(C)CC(CC(=O)[O-])OC(=O)CCCCC(=O)Nc1ccn([C@@H]2O[C@H](CO)[C@@H](O)C2(F)F)c(=O)n1 (stereo partly drawn)
Activity (BXPC-3): Dose-dependent effect
IC50 (BXPC-3; BXPC-3, 48 h): 320 nM
Ratio IC50 (Caco-2): 8
Activity (Mus musculus [9]): Non-Toxic
Activity (Mus musculus [10]): Non-Toxic
Activity (Mus musculus [11]): Non-Toxic
Activity (Mus musculus [12]): Non-Toxic
Activity (Mus musculus [13]): Non-Toxic
Activity (Mus musculus [14]): Non-Toxic
Activity (Mus musculus [15]): Non-Toxic
Activity (Mus musculus [16]): Non-Toxic
Activity (Mus musculus [17]): Non-Toxic
Activity (Mus musculus [18]): Non-Toxic
